Key:
[1] = Inhibition of Plasmodium falciparum recombinant GSK-3 by radiometric protein kinase assay
In short: (§1)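 His6-tagged recombinant GSK-3 expressed in E. coli (TOP10/pBAD-Thio-TOPO for P. falciparum and T. gondii, arabinose-induced; BL21(DE3)-pRARE2/pET15 for C. parvum, IPTG at 15 °C), Ni-NTA purified. Assayed with 40 μM GS-1 phosphopeptide, 15 μM γ-33P-ATP in pH 7.5 Tris buffer with MgCl2, EGTA, DTT, heparin, BSA; 30 min, 30 °C; P81 paper, phosphoric acid washes, scintillation counting. DMSO controls; dose-response IC50, triplicate points.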

[2] = Inhibition of pig GSK-3 by radiometric protein kinase assay; set-up: species or system Sus scrofa
In short: (§2)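 Native affinity-purified porcine GSK-3 in the radiometric assay: 40 μM GS-1 peptide, 15 μM γ-33P-ATP, pH 7.5 Tris/MgCl2/EGTA/DTT/heparin/BSA buffer, 30 min at 30 °C, P81 filter binding and scintillation counting. IC50 from dose-response curves with triplicate points; top concentration 10 or 100 μM.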

[3] = test system: Plasmodium falciparum; assay: Antiplasmodial activity against Plasmodium falciparum after 72 hrs by luciferase reporter gene assay; type: functional, organism-based; details: 48 h
In short: (§3)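 NF54:LUC P. falciparum erythrocytic stages (luciferase under hrp2 promoter) at 3% parasitemia, 25% hematocrit; compounds in RPMI-1640 with 1% DMSO, triplicate wells; untreated, DMSO-only and non-luciferase NF54 blank wells. […] Bright-Glo lysis, luminescence read.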

[4] = test system: Plasmodium falciparum; assay: Antiplasmodial activity against Plasmodium falciparum at 15 uM after 72 hrs by luciferase reporter gene assay; type: functional; in short: as §3
[5] = Inhibition of Toxoplasma gondii recombinant His6-tagged GSK-3 expressed in Escherichia coli using GS-1 peptide as substrate after 30 mins by scintillation counting analysis in presence of gamma-33P-ATP; type: cell-free; in short: as §1
[6] = Inhibition of Plasmodium knowlesi recombinant His6-tagged GSK-3 expressed in Escherichia coli using GS-1 peptide as substrate after 30 mins by scintillation counting analysis in presence of gamma-33P-ATP
In short: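 P. knowlesi GSK3 gene in pBAD-Thio-TOPO, expressed in E. coli TOP10 (ampicillin, 37 °C, 0.02% arabinose for 4 h), Ni-NTA purified. Radiometric assay: 40 μM GS-1 peptide in buffer A pH 7.5 (MgCl2, EGTA, DTT, heparin, BSA) with 15 μM γ-33P-ATP, 30 min at 30 °C. P81 filter binding, scintillation counting. IC50 from triplicate dose-response curves.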

[7] = Inhibition of Plasmodium falciparum recombinant His6-tagged GSK-3 expressed in Escherichia coli using GS-1 peptide as substrate after 30 mins by scintillation counting analysis in presence of gamma-33P-ATP; in short: as §1
[8] = biological target: Glycogen synthase kinase-3 beta (Homo sapiens, UniProt P49841); assay: Inhibition of human Nt-GST-tagged GSK-3beta
Glycogen synthase kinase-3 beta, sequence (P49841 whole entry, canonical isoform): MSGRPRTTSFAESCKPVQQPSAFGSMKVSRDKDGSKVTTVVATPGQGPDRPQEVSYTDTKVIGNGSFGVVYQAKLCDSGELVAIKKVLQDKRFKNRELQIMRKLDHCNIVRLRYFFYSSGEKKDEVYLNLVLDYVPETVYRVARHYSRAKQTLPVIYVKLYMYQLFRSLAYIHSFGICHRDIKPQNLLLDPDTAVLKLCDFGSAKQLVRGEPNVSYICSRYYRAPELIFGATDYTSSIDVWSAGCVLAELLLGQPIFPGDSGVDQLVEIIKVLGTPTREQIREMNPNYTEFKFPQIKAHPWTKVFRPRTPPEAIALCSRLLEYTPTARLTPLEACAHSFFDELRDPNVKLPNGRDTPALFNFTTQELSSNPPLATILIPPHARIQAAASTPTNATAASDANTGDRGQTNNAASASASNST
In short: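 Recombinant human GSK-3 isoform assayed radiometrically: 40 μM GS-1 peptide in buffer A pH 7.5 with 15 μM γ-33P-ATP, 30 min at 30 °C. Read-out by P81 filter binding and scintillation. IC50 from triplicate dose-response curves; top inhibitor concentration 10, 25 or 100 μM.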

[9] = biological target: Glycogen synthase kinase-3 (Sus scrofa, UniProt B2LUN4+I6LNT8); assay: Inhibition of pig GSK-3alpha/beta; in short: as §2
[10] = Inhibition of Leishmania donovani GSK-3
[11] = Inhibition of Trypanosoma brucei GSK-3
[12] = Inhibition of Trypanosoma cruzi GSK-3
[13] = Inhibition of Cryptosporidium parvum recombinant His6-tagged GSK-3 expressed in Escherichia coli using GS-1 peptide as substrate after 30 mins by scintillation counting analysis in presence of gamma-33P-ATP; in short: as §1
[14] = in the assay text read “48 hrs” for “72 hrs”

IC50 [1] | IC50 [2] | SMILES | also measured
> 10 µM | > 10 µM | COc1ccccc1-c1c(C#N)c(N)nc2sc(C(=O)c3ccc(C(F)(F)F)cc3)c(N)c12 | 
> 10 µM | > 10 µM | Nc1c(C(=O)c2ccccc2)sc2nc3c(c(-c4ccccc4I)c12)CCCC3 | 
2.2 µM | > 10 µM | N#Cc1c(N)nc2sc(C(=O)c3cccc(C(F)(F)F)c3)c(N)c2c1-c1ccccc1Cl | EC50 [3, 14]: 5.6 µM; inhibition at 15 µM [4]: 100%
> 10 µM | > 10 µM | N#Cc1sc2nc(N)c(C#N)c(-c3ccccc3I)c2c1N | 
6 µM | > 100 µM | COc1ccccc1-c1c(C#N)c(N)nc2sc(C(=O)c3ccccc3)c(N)c12 | IC50 [5]: > 100 µM; IC50 [6]: 95 µM; IC50 [7]: 6 µM; IC50 [8]: > 100 µM; IC50 [9]: > 100 µM; IC50 [10]: 80 µM; IC50 [11]: > 100 µM; IC50 [12]: > 100 µM; IC50 [13]: > 100 µM
> 10 µM | > 10 µM | COc1ccccc1-c1c(C#N)c(N)nc2sc(C(=O)c3ccc(Cl)cc3)c(N)c12 | 
> 10 µM | > 10 µM | N#Cc1c(N)nc2sc(C(=O)c3cccc(Cl)c3)c(N)c2c1-c1cccs1 | 
> 100 µM | > 100 µM | N#Cc1c(N)nc2sc(C(=O)c3ccc(Cl)cc3)c(N)c2c1-c1ccccc1 | 
> 10 µM | > 10 µM | CCOc1ccccc1-c1c(C#N)c(N)nc2sc(C#N)c(N)c12 | 
8.5 µM | > 10 µM | COc1ccccc1-c1c(C#N)c(N)nc2sc(C(=O)c3cccc(Cl)c3)c(N)c12 | 
> 10 µM | > 10 µM | N#Cc1c(N)nc2sc(C(=O)c3ccc(C(F)(F)F)cc3)c(N)c2c1-c1ccccc1I | 
 |  | N#Cc1c(N)nc2sc(C(=O)c3ccc(Cl)cc3)c(N)c2c1-c1ccccc1I | IC50 [5]: > 100 µM; IC50 [6]: 15.5 µM; IC50 [7]: 1.61 µM; IC50 [8]: > 100 µM; IC50 [9]: > 100 µM; IC50 [10]: 80 µM; IC50 [11]: > 100 µM; IC50 [12]: > 100 µM; IC50 [13]: > 100 µM
2.7 µM | > 10 µM | N#Cc1c(N)nc2sc(C(=O)c3ccc(Cl)c(Cl)c3)c(N)c2c1-c1ccccc1Cl | EC50 [3, 14]: 3.7 µM; inhibition at 15 µM [4]: 100%
10 µM | > 100 µM | N#Cc1c(N)nc2sc(C(=O)c3cccc(Cl)c3)c(N)c2c1-c1ccccc1F | 
> 10 µM | > 10 µM | N#Cc1c(N)nc2sc(C(=O)Nc3ccc(Cl)cc3)c(N)c2c1-c1ccccc1Cl | 
> 10 µM | > 10 µM | COc1ccccc1-c1c(C#N)c(N)nc2sc(C(=O)c3ccc(C)cc3)c(N)c12 | 
3.2 µM | > 10 µM | Cc1ccc(C(=O)c2sc3nc(N)c(C#N)c(-c4ccccc4I)c3c2N)cc1 | 
> 10 µM | > 10 µM | COc1ccc(C(=O)c2sc3nc(N)c(C#N)c(-c4ccccc4OC)c3c2N)cc1 | 
> 10 µM | > 10 µM | Nc1c(C(=O)c2ccc(Cl)cc2)sc2nc3c(c(-c4ccccc4I)c12)CCCC3 | 
> 10 µM | > 10 µM | N#Cc1c(N)nc2sc(C(=O)Nc3ccc(Cl)cc3)c(N)c2c1-c1ccccc1Br | 
> 10 µM | > 10 µM | N#Cc1c(N)nc2sc(C(=O)Nc3ccc(Cl)cc3)c(N)c2c1-c1ccccc1I | 
1.7 µM | > 10 µM | COc1ccc(C(=O)c2sc3nc(N)c(C#N)c(-c4ccccc4I)c3c2N)cc1 | 

IC50 [1] | IC50 [2] | SMILES | also measured
3.8 µM | > 10 µM | N#Cc1c(N)nc2sc(C(=O)c3ccc(Cl)c(Cl)c3)c(N)c2c1-c1ccccc1Br | 
> 100 µM | > 100 µM | N#Cc1c(N)nc2sc(C(=O)c3ccc(Cl)cc3)c(N)c2c1-c1ccccc1Br | 
1.7 µM | > 10 µM | COc1cccc(C(=O)c2sc3nc(N)c(C#N)c(-c4ccccc4Cl)c3c2N)c1 | inhibition at 15 µM [4]: 63.5%
> 10 µM | > 10 µM | COc1ccccc1-c1c(C#N)c(N)nc2sc(C(=O)c3ccccc3Cl)c(N)c12 | 
0.5 µM | > 10 µM | N#Cc1cccc(C(=O)c2sc3nc(N)c(C#N)c(-c4ccccc4Cl)c3c2N)c1 | IC50 [5]: > 100 µM; IC50 [6]: 6.5 µM; IC50 [7]: 0.5 µM; inhibition at 15 µM [4]: 30.3%; IC50 [9]: > 100 µM; IC50 [10]: 100 µM; IC50 [11]: > 100 µM; IC50 [12]: > 100 µM; IC50 [13]: > 100 µM
0.91 µM | > 10 µM | N#Cc1c(N)nc2sc(C(=O)c3cccc(Br)c3)c(N)c2c1-c1ccccc1Cl | EC50 ([3]; in the assay text read “after 48 hrs” for “after 72 hrs”): 7.5 µM; inhibition at 15 µM [4]: 100%
0.13 µM | 0.4 µM | N#Cc1sc2nc(N)c(C#N)c(-c3ccccc3Cl)c2c1N | 
0.8 µM | 1.3 µM | N#Cc1sc2nc(N)c(C#N)c(-c3ccccc3Br)c2c1N | 
> 10 µM | > 10 µM | N#Cc1c(N)nc2sc(C(=O)c3ccccc3Cl)c(N)c2c1-c1ccccc1I | 
1.6 µM | 3.5 µM | N#Cc1sc2nc(N)c(C#N)c(-c3c[nH]c4ccccc34)c2c1N | 
0.51 µM | 2 µM | Cc1ccccc1-c1c(C#N)c(N)nc2sc(C#N)c(N)c12 | 
0.91 µM | > 10 µM | N#Cc1c(N)nc2sc(C(=O)c3cccc(Cl)c3)c(N)c2c1-c1ccccc1I | IC50 [5]: > 100 µM; IC50 [6]: 2.75 µM; IC50 [7]: 0.91 µM; inhibition at 15 µM [4]: 65.4%; IC50 [9]: > 100 µM; IC50 [10]: 70 µM; IC50 [11]: > 100 µM; IC50 [12]: > 100 µM; IC50 [13]: > 100 µM
2.4 µM | > 10 µM | N#Cc1c(N)nc2sc(C(=O)c3ccccc3)c(N)c2c1-c1ccccc1I | 
0.61 µM | > 10 µM | N#Cc1c(N)nc2sc(C(=O)c3cccc(Cl)c3)c(N)c2c1-c1ccccc1Br | IC50 [5]: > 100 µM; IC50 [6]: 1.45 µM; IC50 [7]: 0.61 µM; inhibition at 15 µM [4]: 77.1%; IC50 [9]: > 100 µM; IC50 [10]: 44 µM; IC50 [11]: > 100 µM; IC50 [12]: > 100 µM; IC50 [13]: > 100 µM
> 10 µM | > 10 µM | COc1ccccc1-c1c(C#N)c(N)nc2sc(C#N)c(N)c12 | 
70 µM | > 100 µM | N#Cc1c(N)nc2sc(C(=O)c3ccc(Cl)c(Cl)c3)c(N)c2c1-c1ccccc1I | 
> 10 µM | > 10 µM | CCOc1ccccc1-c1c(C#N)c(N)nc2sc(C(=O)c3ccc(Cl)cc3)c(N)c12 | 
> 10 µM | > 10 µM | COc1ccccc1-c1c(C#N)c(N)nc2sc(C(=O)c3ccc(C#N)cc3)c(N)c12 | 
> 100 µM | > 100 µM | N#Cc1c(N)nc2sc(C(=O)c3cccc(F)c3)c(N)c2c1-c1ccccc1Cl | 
0.18 µM | 2.3 µM | N#Cc1sc2nc(N)c(C#N)c(-c3cccs3)c2c1N | 
1.1 µM | > 10 µM | N#Cc1c(N)nc2sc(C(=O)c3ccccc3)c(N)c2c1-c1ccccc1Br | 

From ChEMBL document CHEMBL2311539, “3,6-Diamino-4-(2-halophenyl)-2-benzoylthieno[2,3-b]pyridine-5-carbonitriles are selective inhibitors of Plasmodium falciparum glycogen synthase kinase-3” (J Med Chem, 2013)
